This is a sample that favours compounds with a hit; in the whole collection about 3.6% have one here.
CSC inhib: cancer stem cell viability inhibitors, primary screen, luminescence | cancer stem cell-like cells viability | inhibition, % at 7.5 µM | 1.1% of 300,000 active | AID 2717, 2010; in the data active = inhibition above about 75%; inconclusive = no clear call, values can overlap the other calls; tested in HMLE shEcad cells
Beta cell apopt: inhibitors of cytokine-induced beta cell apoptosis, primary screen, luminescence; INS-1E cytokine-induced death, ATP luminescence, 48 h; percent of positive-control rescue, neutral wells zero; protection from apoptosis, % (concentration not given with the values); 0.8% of 300,000 active; AID 435005, 2010;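 active = Every replicate reaches about 75%, or at least half do and their mean reaches it too, limit read from the data; inconclusive = At least half of replicates reach the limit but their mean does not; inactive = Under half of replicates reach the limit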;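 note: higher means more ATP so stronger rescue from cytokine killing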
T cruzi repl: inhibitors of intracellular T. cruzi growth, primary screen, luminescence, NIH3T3 host cells; 1.4% of 300,000 active; T. cruzi beta-gal in NIH3T3, 90 h; AID 1885, 2009; inhibition, % (test concentration not listed);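 active = mean inhibition across valid replicates above about 55%, limit read from the data; inconclusive = mean below that limit but half or more replicates reach it; inactive = mean below it, under half of replicates reach it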;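 note: signal also drops with host cell toxicity which is not excluded here; higher percent means less beta-gal luminescence so fewer parasites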
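System: NIH/3T3 fibroblasts plus reporter T. cruzi. Medium: DMEM plus 2% FBS. Probe or stimulus: 5000 reporter trypomastigotes per well. Compound: single 50 nL compound addition per well in DMSO. Incubation: co-culture of at least 90 h after 3 h attachment. Detection: GalScreen β-gal luminescence, detergent lysis, 60 min. Evaluation: parasite load inhibition, %.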
PfHsp90 set2: growth inhibition of PfHsp90-expressing yeast, primary screen, antimalarial PfHsp90 inhibitor project, S. cerevisiae, BacTiter-Glo luminescence, single point, set 2; BacTiter-Glo ATP, 48 h; yeast lacking PDR1 and PDR3 efflux regulators; inhibition, % at 9.4 µM; 0.32% of 310,000 active; AID 504621, 2011;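 active = every replicate shows inhibition above about 80%, whatever the replicate mean, limit read from the data; inconclusive = mean inhibition reaches the set limit but some replicate falls short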
SKKanGAS inh: S. pyogenes SKKanGAS growth inhibitors in kanamycin, primary screen, streptokinase expression inhibitor project, SKKanGAS strain, BacTiter-Glo luminescence; 6 h; inhibition, % at 7.5 µM; 1.3% of 300,000 active;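 active = mean replicate score, as percent of positive control median, at least 50; inconclusive = mean below 50 but one replicate at or above 50; inactive = mean and every replicate below 50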;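 note: strain carries kanamycin resistance gene driven by streptokinase promoter and grows in 40 µg/ml kanamycin; loss of luminescence reflects streptokinase promoter inhibition or plain growth inhibition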
HIF activator: HIF pathway transcriptional activators, primary screen, cell-based, U2OS HRE-luciferase, luminescence; U2OS HRE-luciferase reporter; normalized: DMSO 0%, desferrioxamine 100%; activation, % at 7.5 µM (by protocol); 0.32% of 300,000 active; AID 1910, 2009;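 active = mean activation of at least 10% of the iron chelator positive control signal, with at least half of replicates also reaching 10%; inconclusive = mean and replicate majority disagree about reaching 10%; inactive = mean and most replicates under 10%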
A number is an active result.

`CC(C)(C)NC(=O)C(c1ccncc1)N(Cc1ccc(F)cc1)C(=O)c1ccc(-c2ccccc2)[nH]1` (centres undefined) gave CSC inhib inactive, Beta cell apopt inactive, T cruzi repl 59, PfHsp90 set2 inactive, SKKanGAS inh inactive and HIF activator inactive.
`COc1cccc(N=Nc2ccc(O)c3ncccc23)c1` gave CSC inhib 123.3, Beta cell apopt 104.3, T cruzi repl inactive, PfHsp90 set2 102.1, SKKanGAS inh 79.5 and HIF activator inactive.
Screening COc1ccc(C(=O)/C(C#N)=N/Nc2ccc([N+](=O)[O-])cc2)cc1 returned CSC inhib inactive, Beta cell apopt 107.1, T cruzi repl inactive, PfHsp90 set2 inactive, SKKanGAS inh inactive and HIF activator inactive.
Screening CC(C)N1CCN(c2ccc(OC[C@H]3CO[C@](Cn4cncn4)(c4ccc(Cl)cc4Cl)O3)cc2)CC1 returned CSC inhib inactive, Beta cell apopt inactive and PfHsp90 set2 101.
Screening CCCCn1c(N)c(N(CCOC)C(=O)CN(C)S(=O)(=O)c2ccc(F)cc2)c(=O)[nH]c1=O returned CSC inhib inactive, Beta cell apopt inactive, T cruzi repl inactive, SKKanGAS inh inactive and HIF activator inactive.
For O=C(Nc1cccc([N+](=O)[O-])c1)NC1CCCCCCC1 the results were CSC inhib inactive, Beta cell apopt inactive and PfHsp90 set2 inactive.
Cc1occc1C(=O)NC1CCCCCC1 was read as CSC inhib inactive, Beta cell apopt inactive, T cruzi repl inactive, PfHsp90 set2 inactive, SKKanGAS inh inactive and HIF activator 13.
For CC1CCCC(NC(=O)CSc2nnc(-c3cccnc3)n2N)C1C (centres undefined) the results were CSC inhib inactive and Beta cell apopt inactive.
Screening Fc1ccc(COc2ccc(Br)cc2CNCc2ccncc2)cc1 returned Beta cell apopt inactive, T cruzi repl 71, SKKanGAS inh inactive and HIF activator inactive.
For O=C(CC(C(=O)O)c1ccc(Cl)cc1)c1ccc(Br)cc1 (centres undefined) the results were CSC inhib inactive, Beta cell apopt inactive, T cruzi repl inactive, PfHsp90 set2 inactive, SKKanGAS inh inactive and HIF activator inactive.
CC(C)[C@H]1COCCS(=O)(=O)N1Cc1ccccc1-c1cccc(Cl)c1 was read as PfHsp90 set2 inactive.
Screening Cc1cc(C)c2nc(SCCc3ccccc3)nc(C)c2c1 returned CSC inhib inactive, Beta cell apopt inactive, T cruzi repl inactive, PfHsp90 set2 inactive, SKKanGAS inh 71.5 and HIF activator inactive.
`CSC(=Nc1ccccc1)N=C(SCc1ccccc1)N(C)C` gave PfHsp90 set2 inactive.
CCCCN(C)S(=O)(=O)c1ccc(C(=O)N(CCN(C)C)c2nc3ccc(C)cc3s2)cc1 was read as CSC inhib inactive, Beta cell apopt inactive, T cruzi repl 65, PfHsp90 set2 inactive, SKKanGAS inh inactive and HIF activator inactive.
For O=[N+]([O-])c1ccc(-c2cn3nc(-c4ccccc4)c(-c4ccccc4)nc3n2)cc1 the results were CSC inhib inactive, Beta cell apopt inactive, T cruzi repl inactive, SKKanGAS inh inactive and HIF activator inactive.
C=CCNCC(=O)N1N=C(c2ccc3ccccc3c2)CC1c1ccc(OC)cc1 (centres undefined) was read as CSC inhib inactive, Beta cell apopt inactive, T cruzi repl inactive, PfHsp90 set2 inactive, SKKanGAS inh inactive and HIF activator inactive.
COc1ccc(/C=N/Nc2nc(Nc3ccccc3)nc(N3CCCC3)n2)cc1[N+](=O)[O-] was read as CSC inhib inactive, T cruzi repl inactive, PfHsp90 set2 inactive, SKKanGAS inh inactive and HIF activator inactive.
Screening CCOC(=O)C(=Cc1ccc(Br)cc1)C(=O)OCC returned CSC inhib inactive, Beta cell apopt 86, T cruzi repl inactive, PfHsp90 set2 inactive, SKKanGAS inh inactive and HIF activator inactive.
CCN(CC)c1ccc(/C=C2/SC(=O)N(C(C)C)C2=O)o1 was read as T cruzi repl inactive, PfHsp90 set2 85.8, SKKanGAS inh inactive and HIF activator inactive.

High-throughput results deposited in PubChem by Broad Institute.
